According to ChEMBL document CHEMBL1144264, “Structure-activity relationship studies on ortho-substituted cinnamic acids, a new class of selective EP(3) antagonists” (Bioorg Med Chem Lett, 2005):

Assays:
[1] = biological target: Prostaglandin E2 receptor EP2 subtype (Homo sapiens, UniProt P43116); assay: Binding affinity for human prostanoid EP2 receptor
[2] = biological target: Prostaglandin E2 receptor EP4 subtype (Homo sapiens, UniProt P35408); assay: Binding affinity for human prostanoid EP4 receptor
[3] = system: HEK293; assay: Inhibition of c-AMP production in HEK (EBNA) cells was determined by c-AMP assay; assay type: functional, HEK293-EBNA; conditions: Homo sapiens
Summary of the method: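 Functional cAMP read-out in HEK (EBNA) cells expressing the receptor: antagonism scored as reversal of EP3-mediated inhibition of cAMP production; EP2 activity scored as stimulation of cAMP production.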

[4] = biological target: T1, Prostaglandin E2 receptor EP1 subtype (Homo sapiens, UniProt P34995); assay: Binding affinity for human prostanoid EP1 receptor
T1 sequence (P34995 whole entry): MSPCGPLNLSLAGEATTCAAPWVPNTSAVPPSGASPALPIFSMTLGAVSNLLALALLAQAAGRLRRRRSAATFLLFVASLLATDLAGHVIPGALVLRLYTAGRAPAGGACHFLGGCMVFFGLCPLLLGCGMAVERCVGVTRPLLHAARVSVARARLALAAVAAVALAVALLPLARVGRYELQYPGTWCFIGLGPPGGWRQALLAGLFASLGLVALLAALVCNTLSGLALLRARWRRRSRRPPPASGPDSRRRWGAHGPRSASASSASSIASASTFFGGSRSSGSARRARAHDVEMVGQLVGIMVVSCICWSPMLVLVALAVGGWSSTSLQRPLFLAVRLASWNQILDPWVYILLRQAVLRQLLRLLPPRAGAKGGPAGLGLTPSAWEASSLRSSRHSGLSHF

[5] = biological target: T2, Prostaglandin E2 receptor EP3 subtype (Homo sapiens, UniProt P43115); assay: Binding affinity for human prostanoid EP3 receptor
T2 sequence (P43115 whole entry): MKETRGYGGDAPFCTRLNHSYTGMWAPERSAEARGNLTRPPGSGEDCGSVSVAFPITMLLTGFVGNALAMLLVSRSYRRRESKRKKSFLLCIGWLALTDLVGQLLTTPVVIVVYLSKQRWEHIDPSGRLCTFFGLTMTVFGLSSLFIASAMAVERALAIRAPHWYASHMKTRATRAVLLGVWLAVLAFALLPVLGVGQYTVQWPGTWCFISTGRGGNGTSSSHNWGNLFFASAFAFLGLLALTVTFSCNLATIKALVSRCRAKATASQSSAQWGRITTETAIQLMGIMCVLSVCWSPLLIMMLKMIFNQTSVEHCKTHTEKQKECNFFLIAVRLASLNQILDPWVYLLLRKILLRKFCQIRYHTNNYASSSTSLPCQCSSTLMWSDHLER

[6] = Half life in rats after 10 mg/kg peroral and 5 mg/kg intravenous administration as sodium salts; assay type: ADME, organism-based; conditions: rat, in vivo
Summary of the method: (§1)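 Male Sprague–Dawley rats, 300–400 g. Oral bioavailability, clearance (mL/min/kg), Cmax (µM, with time of peak) and half-life derived from plasma profiles.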

[7] = Maximum concentration in rats after 10 mg/kg peroral and 5 mg/kg intravenous administration as sodium salts; assay type: ADME, organism-based; conditions: rat, in vivo, po; summary of the method: as §1
[8] = system: HEK293; assay: Stimulation of c-AMP production in HEK (EBNA) cells was determined by c-AMP assay; conditions: Homo sapiens
[9] = Bioavailability in rat (dose 10 mg/kg p.o. and 5 mg/kg i.v.) (dosed as sodium salt); assay type: ADME, organism-based; conditions: in vivo, po; summary of the method: as §1
[10] = Clearance in rats after 10 mg/kg peroral and 5 mg/kg intravenous administration as sodium salts; assay type: ADME, organism-based; conditions: rat, in vivo; summary of the method: as §1

Sequence of Prostaglandin E2 receptor EP2 subtype (P43116 whole entry): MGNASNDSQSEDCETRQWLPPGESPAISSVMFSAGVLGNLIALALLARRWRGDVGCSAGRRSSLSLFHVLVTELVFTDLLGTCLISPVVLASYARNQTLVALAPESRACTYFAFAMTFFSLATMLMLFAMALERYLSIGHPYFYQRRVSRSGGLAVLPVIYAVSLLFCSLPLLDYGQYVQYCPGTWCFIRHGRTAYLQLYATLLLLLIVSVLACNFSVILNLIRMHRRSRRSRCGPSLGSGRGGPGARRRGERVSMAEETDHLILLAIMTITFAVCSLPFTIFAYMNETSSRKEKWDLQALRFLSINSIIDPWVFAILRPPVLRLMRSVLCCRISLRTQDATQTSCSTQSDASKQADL
Sequence of Prostaglandin E2 receptor EP4 subtype (P35408 whole entry): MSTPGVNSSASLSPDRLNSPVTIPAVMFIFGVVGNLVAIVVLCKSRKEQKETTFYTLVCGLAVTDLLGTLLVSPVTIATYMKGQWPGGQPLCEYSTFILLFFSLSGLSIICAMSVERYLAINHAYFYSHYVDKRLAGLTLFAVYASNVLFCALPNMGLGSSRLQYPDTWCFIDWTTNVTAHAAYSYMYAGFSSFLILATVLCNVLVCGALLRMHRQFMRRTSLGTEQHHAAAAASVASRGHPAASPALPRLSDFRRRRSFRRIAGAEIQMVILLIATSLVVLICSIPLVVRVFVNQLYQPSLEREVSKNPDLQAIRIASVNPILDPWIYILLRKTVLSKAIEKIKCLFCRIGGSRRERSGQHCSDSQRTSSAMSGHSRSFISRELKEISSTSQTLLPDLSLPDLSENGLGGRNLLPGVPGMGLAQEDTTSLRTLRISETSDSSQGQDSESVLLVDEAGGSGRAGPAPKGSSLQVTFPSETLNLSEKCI

O=C(O)/C=C/c1ccccc1/C=C/Cc1ccccc1OCc1ccccc1.O=C(O)/C=C/c1ccccc1C/C=C\c1ccccc1OCc1ccccc1
Ki [1]: 0.68 µM
Ki [2]: 1 µM
Kb [3]: 0.05 µM
Ki [4]: 24 µM
Ki [5]: 0.025 µM

O=C(O)/C=C/c1ccccc1/C=C/Cc1cccc(OCc2ccccc2)c1.O=C(O)/C=C/c1ccccc1C/C=C\c1cccc(OCc2ccccc2)c1
Ki [1]: 0.018 µM
Ki [2]: 0.45 µM
Kb [3]: 0.062 µM
Ki [4]: 14 µM
Ki [5]: 0.05 µM

Cc1cccc(/C=C/Cc2cccc(/C=C/C(=O)O)c2)c1OCc1ccccc1.Cc1cccc(C/C=C/c2cccc(/C=C/C(=O)O)c2)c1OCc1ccccc1
Ki [1]: 0.63 µM
Ki [2]: 3.1 µM
Ki [4]: 21 µM
Ki [5]: 2 µM

Cc1cccc(/C=C/Cc2ccc(/C=C/C(=O)O)cc2)c1OCc1ccccc1.Cc1cccc(C/C=C\c2ccc(/C=C/C(=O)O)cc2)c1OCc1ccccc1
Ki [1]: 1.7 µM
Ki [2]: 5.5 µM
Ki [4]: > 30 µM
Ki [5]: 2.9 µM

Cc1cccc(/C=C\Cc2ccccc2C(=O)O)c1OCc1ccccc1.Cc1cccc(C/C=C/c2ccccc2C(=O)O)c1OCc1ccccc1
Ki [1]: 7.1 µM
Ki [2]: 5.7 µM
Ki [4]: 16 µM
Ki [5]: 2.7 µM

Cc1cccc(/C=C/Cc2ccccc2CC(=O)O)c1OCc1ccccc1.Cc1cccc(C/C=C/c2ccccc2CC(=O)O)c1OCc1ccccc1
Ki [1]: 2.9 µM
Ki [2]: 4.3 µM
Ki [4]: 21 µM
Ki [5]: 3.4 µM

CC(=O)c1ccc(OCc2ccccc2)c(/C=C/Cc2ccccc2/C=C/C(=O)O)c1.CC(=O)c1ccc(OCc2ccccc2)c(C/C=C/c2ccccc2/C=C/C(=O)O)c1
Ki [1]: 8.7 µM
Ki [2]: 0.83 µM
Ki [4]: 2.8 µM
Ki [5]: 0.26 µM

O=C(O)/C=C/c1ccccc1/C=C/Cc1cccc(CO)c1OCc1c(Cl)cccc1Cl.O=C(O)/C=C/c1ccccc1C/C=C/c1cccc(CO)c1OCc1c(Cl)cccc1Cl
Ki [1]: 2.5 µM
Ki [2]: 0.74 µM
Ki [4]: 7.1 µM
Ki [5]: 0.013 µM

O=C(O)/C=C/c1ccccc1/C=C/Cc1ccccc1.O=C(O)/C=C/c1ccccc1C/C=C/c1ccccc1
Ki [1]: 1.4 µM
Ki [2]: 4.4 µM
Ki [4]: > 100 µM
Ki [5]: 0.1 µM

COc1ccc(/C=C/Cc2ccccc2/C=C/C(=O)O)cc1.COc1ccc(C/C=C/c2ccccc2/C=C/C(=O)O)cc1
Ki [1]: 2.5 µM
Ki [2]: 6.2 µM
Ki [4]: > 100 µM
Ki [5]: 0.068 µM

COc1cc(/C=C\Cc2ccccc2/C=C/C(=O)O)ccc1OCc1ccccc1.COc1cc(C/C=C/c2ccccc2/C=C/C(=O)O)ccc1OCc1ccccc1
Ki [1]: 0.75 µM
Ki [2]: 0.61 µM
Kb [3]: 0.006 µM
Ki [4]: > 20 µM
Ki [5]: 0.008 µM

Cc1cccc(/C=C/Cc2ccccc2/C=C/C(=O)O)c1OCc1ccccc1
Kb [3]: 0.017 µM

Cc1cccc(/C=C/Cc2ccccc2/C=C/C(=O)O)c1OCc1ccc(F)cc1
Ki [1]: 4.1 µM
Ki [2]: 2.4 µM
Kb [3]: 0.004 µM
Ki [4]: 17 µM
Ki [5]: 0.007 µM

Cc1cccc(CCCc2ccccc2CCC(=O)O)c1OCc1ccccc1
Ki [1]: 0.94 µM
Ki [2]: 0.44 µM
Ki [4]: 23 µM
Ki [5]: 0.065 µM

Cc1cccc(/C=C/Cc2ccccc2/C=C/C(=O)O)c1O
Ki [1]: 7.3 µM
Ki [2]: 1.6 µM
Kb [3]: 0.028 µM
Ki [4]: 68 µM
Ki [5]: 0.01 µM

Cc1cccc(/C=C/C(O)c2ccccc2/C=C/C(=O)O)c1OCc1c(Cl)cccc1Cl (configuration not stated)
Ki [1]: 2.1 µM
Ki [2]: 0.93 µM
Kb [3]: 0.03 µM
Ki [4]: 3 µM
Ki [5]: 0.01 µM

O=C(O)/C=C/c1ccccc1/C=C/c1ccccc1OCc1ccccc1
Ki [1]: 0.008 µM
half-life [6]: 2 h
Ki [2]: 2.8 µM
Ki [4]: 45 µM
Cmax [7]: 1.7 µM
Kb [8]: 0.003 µM
Ki [5]: 1.4 µM
bioavailability [9]: 17%
clearance [10]: 16 mL/min/kg

COc1cccc(CCCc2ccccc2/C=C/C(=O)O)c1OCc1ccccc1
Ki [1]: 1.1 µM
Ki [2]: 4.3 µM
Kb [3]: 0.029 µM
Ki [4]: > 9 µM
Ki [5]: 0.019 µM

Cc1cccc(/C=C/Cc2ccccc2/C=C/C(=O)O)c1OCc1c(Cl)cccc1Cl
Ki [1]: 5.4 µM
half-life [6]: 2 h
Ki [2]: 0.62 µM
Kb [3]: 0.006 µM
Ki [4]: 6.7 µM
Cmax [7]: 25 µM
Ki [5]: 0.003 µM
bioavailability [9]: 74%
clearance [10]: 5.8 mL/min/kg

Cc1cccc(C(O)/C=C/c2ccccc2/C=C/C(=O)O)c1OCc1c(Cl)cccc1Cl (configuration not stated)
Ki [1]: 3.9 µM
Ki [2]: 1 µM
Kb [3]: 0.03 µM
Ki [4]: 13 µM
Ki [5]: 0.009 µM

Cc1cccc(CCCc2ccccc2/C=C/C(=O)O)c1OCc1ccccc1
Ki [1]: 0.38 µM
Ki [2]: 2.9 µM
Kb [3]: 0.038 µM
Ki [4]: > 10 µM
Ki [5]: 0.013 µM

Cc1cccc(/C=C/Cc2ccccc2/C=C/C(=O)O)c1OCc1ccccc1.Cc1cccc(C/C=C/c2ccccc2/C=C/C(=O)O)c1OCc1ccccc1 (stereo in doubt; 2a)
Ki [1]: 0.55 µM
Ki [2]: 1.2 µM
Ki [5]: 0.013 µM

Cc1cccc(/C=C/Cc2ccccc2/C=C/C(=O)O)c1OCc1ccccc1.Cc1cccc(C/C=C/c2ccccc2/C=C/C(=O)O)c1OCc1ccccc1 (stereo in doubt; 2a/3a)
Ki [1]: 0.86 µM
half-life [6]: 2 h
Ki [2]: 2 µM
Kb [3]: 0.032 µM
Ki [4]: 19 µM
Cmax [7]: 22 µM
Ki [5]: 0.009 µM
bioavailability [9]: 97%
clearance [10]: 10 mL/min/kg
